Data: paper PMC5552238 (EBioMedicine, 2017)

System: subcutaneous Hepa1-6 liver cancers
Assay: Subcutaneous Hepa1-6 liver cancers, 747 combined with low-dose sorafenib
Format: in vivo, mouse
Conditions: sorafenib low dose 10 mg/kg
Summary of the method: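 Hepa1-6 cells (1.5 × 106) injected into right flank; mice randomized at ~0.5 cm tumors. Test compound given i.p. daily (0.5% HPMC/0.2% Tween), alone or with sorafenib 10 mg/kg intragastric. Volume = 1/2a × b². End-point paraffin sections stained for F4/80, Arg-1 and cleaved caspase-3 (primary overnight at 4 °C, HRP secondary 1 h at 37 °C, DAB). Sorted intratumoral CD8+ T cells analysed by qRT-PCR normalized to GAPDH/L32.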

CNC(=O)c1cc(Oc2ccc(NC(=O)Nc3ccc(Cl)c(C(F)(F)F)c3)cc2)ccn1 [sorafenib]
therapeutic effect on subcutaneous tumors: no efficacy
